Data as given in ChEMBL document CHEMBL1127737, “Characterization of two taxol photoaffinity analogues bearing azide and benzophenone-related photoreactive substituents in the A-ring side chain” (1994).
pEC50: −log10 of the molar value.

Legend:
[1] = Relative initial slope of the compound; assay type: functional
How it was run: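 Calf brain microtubule protein, purified by two cycles of temperature-dependent assembly-disassembly. Assembly ran in 0.1 M MES, 1 mM EGTA, MgCl2 and 3 M glycerol, pH 6.6, at 35 °C and was followed by turbidity at 350 nm. Assembly extent and initial slope were expressed relative to taxol. DMSO vehicle was at most 1% final.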

J774 = experiment: Concentration that inhibits the cell division by 50% after 72 h; assay type: functional; conditions: Mus musculus, J774, 72 h; read-out: ED50 (the source's name)
How it was run: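 J774.2 murine macrophage-like cells (3×10^5 per 60-mm plate) incubated with a range of compound concentrations; viable cell number counted by Coulter counter after 72 h. ED50 taken as the concentration inhibiting cell division by 50%. Compounds dissolved in DMSO, final DMSO at most 0.2%.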

Tubulin (Bos taurus) = experiment: Effect of compound on assembly property of microtubule protein. 1.5 mg/mL MTP + 15 uM compound

Row | pEC50 (J774) | SMILES | Relative initial slope [1] | Assembly (Tubulin (Bos taurus)) [%]
1 | 6.55 | CC(=O)O[C@H]1C(=O)[C@@]2(C)[C@H]([C@H](OC(=O)c3ccccc3)[C@]3(O)C[C@H](OC(=O)[C@H](O)[C@@H](NC(=O)c4ccc(N=[N+]=[N-])cc4)c4ccccc4)C(C)=C1C3(C)C)[C@]1(OC(C)=O)CO[C@@H]1C[C@@H]2O | 84 | 
2 | 5.82 | CC(=O)O[C@H]1C(=O)[C@@]2(C)[C@H]([C@H](OC(=O)c3ccccc3)[C@]3(O)C[C@H](OC(=O)[C@H](O)C(NC(=O)c4ccc(C(=O)c5ccccc5)cc4)c4ccccc4)C(C)=C1C3(C)C)[C@]1(OC(C)=O)CO[C@@H]1C[C@@H]2O (stereo not given in full) | 15 | 39
3 |  | Nc1nc2c(ncn2[C@@H]2O[C@H](COP(=O)(O)OP(=O)(O)OP(=O)(O)O)[C@@H](O)[C@H]2O)c(=O)[nH]1 [GUANOSINE TRIPHOSPHATE] | 65 | 70
4 | 7.05 | CC(=O)O[C@H]1C(=O)[C@@]2(C)[C@H]([C@H](OC(=O)c3ccccc3)[C@]3(O)C[C@H](OC(=O)[C@H](O)[C@@H](NC(=O)c4ccccc4)c4ccccc4)C(C)=C1C3(C)C)[C@]1(OC(C)=O)CO[C@@H]1C[C@@H]2O [PACLITAXEL] | 100 | 100
